Reference: publication PMC3880025 (ACS nano, 2013)

Experiments:
cultured cells = conditions: preliminary screening of QD cellular delivery; cited from earlier work
[1] = test system: Primary human dermal fibroblasts; test: Cellular viability after exposure to QD-peptide conjugates; format: cell-based; conditions: exposure to 100 nM of 75 peptide/QD
COS-1 cells [2] = test: Semi-quantitative imaging assay of QD uptake and endosomal escape; format: cell-based, African Green Monkey
COS-1 cells [3] = test: Cellular viability after exposure to QD-peptide conjugates; format: cell-based, African Green Monkey
PC12 cells = test: as above; format: cell-based, rat; conditions: exposure to 100 nM of 75 peptide/QD
Hela cells = test: as above; format: cell-based, human; conditions: exposure to 100 nM of 75 peptide/QD
[4] = test system: Primary human dermal fibroblasts; test: Semi-quantitative imaging assay of QD uptake and endosomal escape; format: cell-based
Summary of the method: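 Peptides were self-assembled onto 550 nm CdSe/ZnS QDs in DMEM with 25 mM HEPES at 25°C for 20–30 min (QDs typically 80–150 nM final). Cells on fibronectin-coated coverglass were exposed for 2 h at 37°C with Tf-Cy5 (50 µg/mL) to mark endosomes, then washed, cultured 48 h, fixed in 3.7% paraformaldehyde and DAPI-stained. Individual cells were imaged and classed for QD uptake (none/low/moderate/high) and endosomal escape.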

HEK 293 cells = test: Cellular viability after exposure to QD-peptide conjugates; format: cell-based, human; conditions: exposure to 100 nM of 75 peptide/QD
A549 cells = test: as above; format: cell-based, human; conditions: exposure to 100 nM of 75 peptide/QD

WG•(Dap^Pal)•VKIKK•P9•GG•H6 [JB577]
Time after delivery at which cytosolic release peaked (cultured cells): ~ 48 h
Time of endocytic uptake of QDs (cultured cells): 1 to 2 h
Cellular viability (%) [1]: 92 ±6%
% Escape in cells with uptake (COS-1 cells [2]; 100 nM 550 nm QDs, 75 peptides/QD, 2 h incubation, 48 h culture): ~ 77%
Endosomal escape / intracellular localization of QDs, result in words (COS-1 cells [2]; QD-peptide conjugates, SAR comparison with JB577): well-dispersed throughout the cytosol
Overall uptake/escape: QD uptake class (COS-1 cells [2]; first word of the cell, 100 nM QDs, 75 peptides/QD, 48 h culture): high/high (high (>60% uptake))
Cellular viability, continuous 48 h exposure, peptide alone (COS-1 cells [3]; continuous 48 h exposure to peptide alone): 87±7%
Cellular viability, continuous 48 h exposure, QD conjugates (COS-1 cells [3]; continuous 48 h exposure to peptide-QD conjugates): 97±6%
Cellular viability (%) (COS-1 cells [3]; exposure to 100 nM of 75 peptide/QD): 98 ±4%
Cellular viability (%) (PC12 cells): 97 ±10%
Cellular viability (%) (Hela cells): 98 ±1%
Overall uptake/escape: QD uptake class ([4]; first word of the cell): high (high (>60% uptake))
Overall uptake/escape: endosomal escape class ([4]; second word of the cell): moderate (moderate (30–70%))
Cellular viability (%) (HEK 293 cells): 87 ±5%
Cellular viability (%) (A549 cells): 96 ±3%
